Results published in article PMC7502546 (ACS chemical biology, 2020).
pKi: −log10 of the molar value. Like-named read-outs stand apart in the source and are kept apart here.

Experiments:
[1] = test system: CaV1.3 channels over CaV1.2 channels; settings: cited from earlier work
CaV1.3 channels [2] = settings: micromolar concentrations; cited from earlier work
CaV1.3 = type: cell-based, rat; settings: for percent inhibition of evoked currents (median): wild-type CaV1.3, step −80 mV to 0 mV; for percentage inhibition of CaV1.3 peak currents (median): test step to 0 mV
Procedure, shortened: (§1)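 Rat α1D (wild type or point mutants made by site-directed mutagenesis, sequence-verified) was transiently co-transfected with CaVβ3 and CaVα2δ-1 at 1:1:1 into tsA201 cells, with 1/40 (w/w) GFP. GFP-positive cells were whole-cell clamped 48 h later at 22–25 °C. External solution held 10 mM BaCl2 (pH 7.4); internal was NMG-based with 5 mM BAPTA. DMSO stocks were diluted into barium solution and perfused. Median percent inhibition was reported.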

CaV1.2-V1063L = CaV1.2-V1063L (Oryctolagus cuniculus, UniProt P15381, V1063L); assay: Whole-cell patch clamp, CaV1.2-V1063L channels; type: cell-based, rabbit; settings: read-out: percent inhibition of evoked currents (median)
CaV1.2-V1063M+I1183V = CaV1.2-V1063M+I1183V (Oryctolagus cuniculus, UniProt P15381, I1183V/V1063M); assay: Whole-cell patch clamp, CaV1.2-V1063M+I1183V channels; type: cell-based, rabbit; settings: read-out: percent inhibition of evoked currents
CaV1.2-V1063K = CaV1.2-V1063K (Oryctolagus cuniculus, UniProt P15381, V1063K); assay: Whole-cell patch clamp, CaV1.2-V1063K channels; type: cell-based, rabbit
CaV1.3-M1078K = CaV1.3-M1078K (Rattus norvegicus, UniProt P27732, M1078K); assay: Whole-cell patch clamp, CaV1.3-M1078K channels; type: cell-based; settings: read-out: percent inhibition of evoked currents (median)
Chain of CaV1.3-M1078K (P27732 whole entry M1078K): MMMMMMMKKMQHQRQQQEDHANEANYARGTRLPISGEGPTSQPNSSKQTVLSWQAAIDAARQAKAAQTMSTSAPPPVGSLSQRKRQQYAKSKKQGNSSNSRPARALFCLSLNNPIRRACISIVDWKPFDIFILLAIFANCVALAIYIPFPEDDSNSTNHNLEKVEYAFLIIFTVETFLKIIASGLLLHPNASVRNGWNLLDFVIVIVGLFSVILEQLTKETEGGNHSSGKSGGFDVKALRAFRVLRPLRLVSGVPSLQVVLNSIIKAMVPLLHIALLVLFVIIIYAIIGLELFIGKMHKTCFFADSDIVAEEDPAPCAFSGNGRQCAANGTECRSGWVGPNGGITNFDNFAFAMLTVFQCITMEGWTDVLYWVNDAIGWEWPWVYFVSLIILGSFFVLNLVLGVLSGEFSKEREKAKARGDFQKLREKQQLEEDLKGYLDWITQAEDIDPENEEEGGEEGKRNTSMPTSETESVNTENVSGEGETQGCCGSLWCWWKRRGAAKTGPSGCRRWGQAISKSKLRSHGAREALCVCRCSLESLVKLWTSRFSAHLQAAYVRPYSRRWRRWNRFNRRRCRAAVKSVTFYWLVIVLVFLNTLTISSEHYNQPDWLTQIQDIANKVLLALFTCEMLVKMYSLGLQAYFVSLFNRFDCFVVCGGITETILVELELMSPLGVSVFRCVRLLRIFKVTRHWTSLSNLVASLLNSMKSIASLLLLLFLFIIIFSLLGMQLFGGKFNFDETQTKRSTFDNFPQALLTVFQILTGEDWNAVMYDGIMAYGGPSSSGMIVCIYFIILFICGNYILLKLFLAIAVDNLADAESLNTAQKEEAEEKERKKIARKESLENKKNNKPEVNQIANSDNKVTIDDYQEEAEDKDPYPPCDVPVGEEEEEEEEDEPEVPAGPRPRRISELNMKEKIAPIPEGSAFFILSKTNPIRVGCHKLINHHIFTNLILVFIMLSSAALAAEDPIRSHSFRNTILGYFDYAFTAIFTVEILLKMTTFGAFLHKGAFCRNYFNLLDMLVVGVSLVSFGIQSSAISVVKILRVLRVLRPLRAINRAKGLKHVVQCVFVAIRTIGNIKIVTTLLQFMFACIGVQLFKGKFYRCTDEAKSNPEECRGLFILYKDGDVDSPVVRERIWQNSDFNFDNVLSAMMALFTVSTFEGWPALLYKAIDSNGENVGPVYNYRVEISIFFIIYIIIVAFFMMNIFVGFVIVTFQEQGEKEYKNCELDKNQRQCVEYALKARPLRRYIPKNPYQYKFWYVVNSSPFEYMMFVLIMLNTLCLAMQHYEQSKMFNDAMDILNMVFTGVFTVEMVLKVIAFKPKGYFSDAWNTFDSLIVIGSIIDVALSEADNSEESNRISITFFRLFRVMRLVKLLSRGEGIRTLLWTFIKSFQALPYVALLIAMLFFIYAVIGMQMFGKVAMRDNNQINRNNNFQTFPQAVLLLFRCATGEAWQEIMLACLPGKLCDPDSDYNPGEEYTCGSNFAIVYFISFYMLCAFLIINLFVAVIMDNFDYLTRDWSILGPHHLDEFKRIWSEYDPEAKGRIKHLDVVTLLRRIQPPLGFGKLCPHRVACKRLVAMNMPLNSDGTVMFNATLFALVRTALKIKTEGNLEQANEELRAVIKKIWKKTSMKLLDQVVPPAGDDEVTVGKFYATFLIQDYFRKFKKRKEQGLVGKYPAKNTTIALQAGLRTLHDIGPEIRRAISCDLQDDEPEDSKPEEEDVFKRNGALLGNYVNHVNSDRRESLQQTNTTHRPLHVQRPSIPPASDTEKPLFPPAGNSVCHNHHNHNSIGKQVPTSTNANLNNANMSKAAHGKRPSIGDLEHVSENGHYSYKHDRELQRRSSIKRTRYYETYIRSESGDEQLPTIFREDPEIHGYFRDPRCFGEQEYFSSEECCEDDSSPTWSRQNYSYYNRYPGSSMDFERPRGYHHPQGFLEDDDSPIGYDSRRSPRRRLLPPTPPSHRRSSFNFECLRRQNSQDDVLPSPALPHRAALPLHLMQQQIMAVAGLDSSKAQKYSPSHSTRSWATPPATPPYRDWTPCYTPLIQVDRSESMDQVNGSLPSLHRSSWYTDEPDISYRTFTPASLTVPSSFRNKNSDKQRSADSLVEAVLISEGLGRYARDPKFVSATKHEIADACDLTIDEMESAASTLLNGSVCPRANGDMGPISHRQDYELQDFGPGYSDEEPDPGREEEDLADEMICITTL
Chain of CaV1.3-M1078K (P54287 whole entry partner): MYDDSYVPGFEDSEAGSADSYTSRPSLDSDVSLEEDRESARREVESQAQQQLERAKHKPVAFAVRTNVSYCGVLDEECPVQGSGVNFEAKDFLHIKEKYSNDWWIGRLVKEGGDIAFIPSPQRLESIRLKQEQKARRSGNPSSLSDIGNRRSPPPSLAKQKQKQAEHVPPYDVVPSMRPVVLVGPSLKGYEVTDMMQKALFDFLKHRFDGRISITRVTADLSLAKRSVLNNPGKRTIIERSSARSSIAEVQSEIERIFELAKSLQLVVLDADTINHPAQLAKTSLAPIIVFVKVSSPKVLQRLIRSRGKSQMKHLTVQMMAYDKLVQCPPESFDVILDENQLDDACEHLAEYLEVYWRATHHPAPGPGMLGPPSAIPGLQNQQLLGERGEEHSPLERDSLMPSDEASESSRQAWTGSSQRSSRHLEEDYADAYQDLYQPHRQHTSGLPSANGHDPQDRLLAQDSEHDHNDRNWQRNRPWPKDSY
Chain of CaV1.3-M1078K (P54290 25-1091 partner): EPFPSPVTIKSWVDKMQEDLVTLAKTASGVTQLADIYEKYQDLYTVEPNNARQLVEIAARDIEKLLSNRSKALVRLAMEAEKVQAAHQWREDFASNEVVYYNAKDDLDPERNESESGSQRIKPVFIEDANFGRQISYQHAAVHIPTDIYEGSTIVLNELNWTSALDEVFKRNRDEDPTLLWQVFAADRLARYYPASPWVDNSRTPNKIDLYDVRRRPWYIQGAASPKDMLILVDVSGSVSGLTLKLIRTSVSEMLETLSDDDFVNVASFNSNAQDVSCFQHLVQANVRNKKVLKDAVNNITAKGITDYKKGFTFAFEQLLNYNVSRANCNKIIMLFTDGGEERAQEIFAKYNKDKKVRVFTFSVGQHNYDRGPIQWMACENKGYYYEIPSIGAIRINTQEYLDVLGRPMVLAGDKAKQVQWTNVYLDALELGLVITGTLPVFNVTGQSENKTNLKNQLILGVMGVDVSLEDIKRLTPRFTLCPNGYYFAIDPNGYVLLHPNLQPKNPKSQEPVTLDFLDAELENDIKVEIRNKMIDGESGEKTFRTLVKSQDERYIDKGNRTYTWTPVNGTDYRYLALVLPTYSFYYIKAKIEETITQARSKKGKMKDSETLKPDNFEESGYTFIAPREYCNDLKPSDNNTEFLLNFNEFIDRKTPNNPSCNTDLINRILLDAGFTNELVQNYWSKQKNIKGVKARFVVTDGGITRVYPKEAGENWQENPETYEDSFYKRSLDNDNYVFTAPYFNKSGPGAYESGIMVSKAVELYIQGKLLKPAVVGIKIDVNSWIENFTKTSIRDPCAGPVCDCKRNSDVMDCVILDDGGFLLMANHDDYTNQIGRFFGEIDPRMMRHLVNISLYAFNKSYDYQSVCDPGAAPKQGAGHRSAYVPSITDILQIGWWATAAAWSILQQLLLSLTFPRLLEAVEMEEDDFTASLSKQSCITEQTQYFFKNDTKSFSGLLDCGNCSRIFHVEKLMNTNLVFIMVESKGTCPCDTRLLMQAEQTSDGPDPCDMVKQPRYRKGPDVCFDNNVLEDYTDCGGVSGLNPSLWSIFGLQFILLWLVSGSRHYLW
Procedure, shortened: as §1

CaV1.3-V1198I = CaV1.3-V1198I (Rattus norvegicus, UniProt P27732, V1198I); assay: Whole-cell patch clamp, CaV1.3-V1198I channels; type: cell-based; settings: read-out: percent inhibition of evoked currents
Chain of CaV1.3-V1198I (P27732 whole entry V1198I): as the sequence (P27732 whole entry M1078K) above, with K1078M, V1198I counted along it
Chain of CaV1.3-V1198I (P54287 whole entry partner): as the sequence (P54287 whole entry partner) above
Chain of CaV1.3-V1198I (P54290 25-1091 partner): as the sequence (P54290 25-1091 partner) above
Procedure, shortened: as §1

[3] = rodents; cited from earlier work
CaV1.3 channels [4] = settings: magnitude and selectivity dependent on auxiliary β subunit; cited from earlier work
[5] = test system: Cav1.3 calcium channels in adult SN dopaminergic (DA) neurons; assay: Voltage clamp of acutely isolated SN dopaminergic neurons from WT mice; type: cell-based
Procedure, shortened: (§2)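 SN dopaminergic neurons were acutely isolated from brain slices of young adult (P25) wild-type or CaV1.3 ([…]) knockout mice. Whole-cell voltage clamp used Ba2+ as charge carrier, with voltage ramps from −70 mV to +30 mV. Test compound was applied at 5 μM and 50 μM on wild-type cells and 50 μM on knockout cells. Maximum calcium permeability was compared by Mann-Whitney test.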

CaV1.2-I1183V = CaV1.2-I1183V (Oryctolagus cuniculus, UniProt P15381, I1183V); assay: Whole-cell patch clamp, CaV1.2-I1183V channels; type: cell-based, rabbit; settings: read-out: percent inhibition of evoked currents
[6] = test system: SN dopaminergic neuron from an adult Cav1.3-KO mouse; assay: Voltage clamp of SN dopaminergic neurons from Cav1.3-KO mouse; type: cell-based; settings: cp-PYT 50 μM; CaV1.3 knockout mouse
Procedure, shortened: as §2

CaV1.2 (wild-type) = CaV1.2 (wild-type) (Oryctolagus cuniculus, UniProt P15381); assay: Whole-cell patch clamp, wild-type CaV1.2 channels; type: cell-based, rabbit; settings: rabbit, pH 7.4
SN dopaminergic neurons [7] = type: cell-based, mice; settings: cp-PYT 50 μM; ex vivo brain slice
Procedure, shortened: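 Ex vivo brain slices from young adult mice were used. SN dopaminergic neurons were whole-cell patched and filled through the pipette with Alexa568 (20 μM) and Fluo-4 (200 μM). Two-photon laser scanning microscopy imaged Ca2+ along a dendrite while somatic voltage was recorded, before and after test compound application. Fluo-4 fluorescence was normalized to baseline (F0).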

CaV1.2-V1063M = CaV1.2-V1063M (Oryctolagus cuniculus, UniProt P15381, V1063M); assay: Whole-cell patch clamp, CaV1.2-V1063M channels; type: cell-based, rabbit; settings: read-out: percent inhibition of evoked currents (median)
CaV1.3-M1078V = assay: Whole-cell patch clamp, CaV1.3-M1078V channels; type: cell-based, rat; settings: for percent inhibition of evoked currents (median): CaV1.3-M1078V
Procedure, shortened: as §1

CaV1.3-M1078L = CaV1.3-M1078L (Rattus norvegicus, UniProt P27732, M1078L); assay: Whole-cell patch clamp, CaV1.3-M1078L channels; type: cell-based; settings: read-out: percent inhibition of evoked currents (median)
Procedure, shortened: as §1

CaV1.3 LTCCs = CaV1.3 LTCCs (Rattus norvegicus, UniProt P27732); assay: Equilibrium binding / displacement of 3H2-SKP004D11 in HEK293 membranes
Chain of CaV1.3 LTCCs (P27732 921-1530 limits assumed): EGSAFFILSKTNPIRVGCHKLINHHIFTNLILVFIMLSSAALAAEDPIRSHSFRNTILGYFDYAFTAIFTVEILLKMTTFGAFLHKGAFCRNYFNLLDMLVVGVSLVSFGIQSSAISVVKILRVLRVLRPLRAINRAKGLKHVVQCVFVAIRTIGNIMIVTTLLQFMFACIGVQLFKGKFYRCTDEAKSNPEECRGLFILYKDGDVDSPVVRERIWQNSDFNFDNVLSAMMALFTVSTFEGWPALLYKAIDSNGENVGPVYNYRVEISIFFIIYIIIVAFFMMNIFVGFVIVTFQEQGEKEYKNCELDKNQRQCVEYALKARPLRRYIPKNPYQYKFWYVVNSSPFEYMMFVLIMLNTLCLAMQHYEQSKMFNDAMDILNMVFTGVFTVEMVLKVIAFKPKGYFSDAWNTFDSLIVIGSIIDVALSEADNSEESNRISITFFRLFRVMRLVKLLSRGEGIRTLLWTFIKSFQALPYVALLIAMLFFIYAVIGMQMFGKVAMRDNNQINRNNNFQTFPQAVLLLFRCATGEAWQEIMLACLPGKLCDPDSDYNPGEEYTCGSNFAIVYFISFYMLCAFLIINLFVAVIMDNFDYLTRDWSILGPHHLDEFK
Procedure, shortened: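 Membranes came from HEK-293 cells stably expressing CaV1.3 α1D/β3/α2δ-1. They were washed in 40 mM HEPES, 100 mM NaCl, pH 8.0, homogenized on ice, and pelleted three times at 100,000 × g, 4 °C. Each reaction held 3.0 nM tritiated pyrimidinetrione ligand, 0.1–0.4 mg/mL protein, and unlabeled competitor, incubated 90 min at room temperature. Samples were filtered on GF/C and scintillation counted. Nonspecific binding used a saturating cold ligand. Ki came from a Langmuir fit plus Cheng-Prusoff; Kd came from a Scatchard plot (n = 4).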

CaV1.3-M1078I = assay: Whole-cell patch clamp, CaV1.3-M1078I channels; type: cell-based, rat
Procedure, shortened: as §1

CaV1.2-V1063I = CaV1.2-V1063I (Oryctolagus cuniculus, UniProt P15381, V1063I); assay: Whole-cell patch clamp, CaV1.2-V1063I channels; type: cell-based, rabbit; settings: read-out: percent inhibition of evoked currents (median)
SN dopaminergic neurons [8] = assay: mito-roGFP mitochondrial oxidant stress in ex vivo brain slices; type: cell-based, mouse
CaV1.3-T1081Y = assay: Whole-cell patch clamp, CaV1.3-T1081Y channels; type: cell-based, rat
Procedure, shortened: as §1

CaV1.2 = CaV1.2 (Oryctolagus cuniculus, UniProt P15381); assay: Whole-cell patch clamp, wild-type CaV1.2 channels; type: cell-based, rabbit; settings: read-out: percent inhibition of evoked currents (median)

In the case of `O=C1CC(=O)N(C2CCCC2)C(=O)N1CCc1cccc(Cl)c1` [cp-PYT, 1-(3-chlorophenethyl)-3-cyclopentylpyrimidine-2,4,6-trione], the “selectivity for inhibition of CaV1.3 channels over CaV1.2 channels” value [1] is given as “highly selective”, the “deactivation of tail currents” value (CaV1.3 channels [2]) is given as “slowed” and the “percent inhibition of evoked currents (median)” value (from here on “percent inhibition”) (CaV1.3; 100 μM cp-PYT) is given as 60%. For the same molecule, the “percentage inhibition of CaV1.3 peak currents (median)” value (from here on “percentage inhibition”) (CaV1.3; cp-PYT 10 μM, VH −50 mV) was 46%, the “percentage inhibition” value (CaV1.3; cp-PYT 10 μM, VH −80 mV) was 26% and the “tail current kinetics / channel deactivation rates” value (CaV1.3; cp-PYT 10 μM, step back to −80 mV) was “did not alter”. For the same molecule, the tail current kinetics (CaV1.3; cp-PYT 50 μM, step back to −80 mV) was “slowed”, the inhibition at 100 µM (CaV1.2-V1063L) was 35% and the inhibition at 100 µM (CaV1.2-V1063M+I1183V) was 32%. The inhibition at 100 µM (CaV1.2-V1063K; read-out: percent inhibition of evoked currents) was 40%, the inhibition at 100 µM (CaV1.3-M1078K) was 58% and the inhibition at 100 µM (CaV1.3-V1198I) was 45%. For the same molecule, the “reinstatement of alcohol- and cocaine-seeking” value [3] was “disrupt”, the “inhibition of CaV1.3 channels” value (CaV1.3 channels [4]) was “did inhibit” and the “inhibition of whole cell Ba2+ currents” value ([5]; cp-PYT 5 μM, voltage ramps −70 mV to +30 mV, WT mice) was “modest inhibition”. The “inhibition of whole cell Ba2+ currents” value ([5]; cp-PYT 50 μM, WT mouse) was “inhibition”, the inhibition at 100 µM (CaV1.2-I1183V) was 12% and the “effect on whole cell Ba2+ currents” value [6] was “no effect”. For the same molecule, the inhibition at 100 µM (CaV1.2 (wild-type)) was 21%, the “dendritic Ca2+ oscillations” value (SN dopaminergic neurons [7]) was “significantly reduced” and the effect on pacemaking (SN dopaminergic neurons [7]) was “no effect”. For the same molecule, the inhibition at 100 µM (CaV1.2-V1063M) was 47%, the “percent inhibition” value (CaV1.3-M1078V; 100 μM cp-PYT) was 4% and the “tail currents in M1078V mutant channels” value (CaV1.3-M1078V; cp-PYT (100 μM) in text) was “slowing of tail currents persisted”. The inhibition at 100 µM (CaV1.3-M1078L) was 31%, the “displacement of tritiated D11 binding” value (CaV1.3 LTCCs; equilibrium membrane binding) was “displaced” and the “percent inhibition” value (CaV1.3-M1078I; 100 μM cp-PYT) was 37%. For the same molecule, the inhibition at 100 µM (CaV1.2-V1063I) was 48%, the mitochondrial oxidant stress (SN dopaminergic neurons [8]; cp-PYT 50 μM bath application) was “significantly diminished” and the “percent inhibition” value (CaV1.3-T1081Y; 100 μM cp-PYT) was 2%.

With `COC(=O)C1=C(C)NC(C)=C(C(=O)OC(C)C)C1c1cccc2nonc12` (centres unmarked) [isradipine, reference compound] the “percent inhibition” value (CaV1.3; 5 μM isradipine) was 90%, the “percentage inhibition” value (CaV1.3; isradipine 100 nM (Fig. 4a legend), VH −50 mV) was 92% and the “percentage inhibition” value (CaV1.3; isradipine 100 nM (Fig. 4a legend), VH −80 mV) was 43%. The inhibition at 5 µM (CaV1.2-V1063L) was 95%, the inhibition at 5 µM (CaV1.2-V1063M+I1183V) was 93% and the inhibition at 5 µM (CaV1.2-V1063K; read-out: percent inhibition of evoked currents (median)) was 72%. The inhibition at 5 µM (CaV1.3-M1078K) was 88%, the inhibition at 5 µM (CaV1.3-V1198I) was 94% and the “reinstatement of alcohol- and cocaine-seeking” value [3] was “disrupt”. For the same molecule, the inhibition at 5 µM (CaV1.2-I1183V) was 95%, the inhibition at 5 µM (CaV1.2) was 78% and the inhibition at 5 µM (CaV1.2-V1063M) was 92%. For the same molecule, the “percent inhibition” value (CaV1.3-M1078V; 5 μM isradipine) was 78%, the inhibition at 5 µM (CaV1.3-M1078L) was 69% and the pKi (CaV1.3 LTCCs) was 7.17. The “fraction of 3H2-D11 binding not displaced” value (CaV1.3 LTCCs; displacement by isradipine) was ~ 20%, the “percent inhibition” value (CaV1.3-M1078I; 5 μM isradipine) was 85% and the inhibition at 5 µM (CaV1.2-V1063I) was 91%. For the same molecule, the mitochondrial oxidant stress (SN dopaminergic neurons [8]; isradipine 1 μM) was “diminished” and the “percent inhibition” value (CaV1.3-T1081Y; 5 μM isradipine) was 1%.
